Measured values: ChEMBL document CHEMBL5042480, “3CL Protease Inhibitors with an Electrophilic Arylketone Moiety as Anti-SARS-CoV-2 Agents” (J Med Chem, 2022)

Assays:
[1] = Cytotoxicity against African green monkey Vero cells assessed as cell viability incubated for 24 hrs by MTT assay; format: toxicity, cell-based; details: chlorocebus sabaeus
Method in brief: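 Vero cells were seeded at 1.0 × 10^4 cells/well and cultured overnight at 37 °C. Compound was added for 24 h, and viability was measured by MTT assay with absorbance at 570 nm.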

[2] = Total clearance in overnight-fasted Wistar rat at 0.1 mg/kg, iv measured upto 7 hrs by quadrupole mass spectrometry coupled UFLC analysis; format: ADME, organism-based; details: in vivo
Method in brief: (§1)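 Conscious, freely moving male Wistar rats received compound in saline at 4 mL/kg, either i.v. via jugular vein at 0.1 mg/kg or by oral gavage at 0.5 mg/kg. Cannula blood was sampled up to 7 h and plasma measured by LC-MS/MS. Analysis was noncompartmental (trapezoidal AUC); Cmax and tmax were taken as observed, and t1/2 from log-linear terminal regression over at least 3 points. Mean ± SD, n = 5.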

[3] = Drug metabolism in rat hepatocytes assessed as CYP450-catalysed oxidative pathway mediated metabolite formation at 10 uM incubated upto 2 hrs by LC/UV/MS analysis; format: ADME, cell-based, Hepatocyte
Method in brief: (§2)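 Hepatocytes were suspended at 6 × 10^5 viable cells/mL in KHB buffer and given compound at 10 μM. Incubation was 0 and 2 h at 37 °C under 5% CO2, stopped with acetonitrile. After centrifugation, supernatant metabolites were analysed by LC/UV/MS.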

[4] = Drug metabolism in rat hepatocytes assessed as amide hydrolysis mediated HC-7 metabolite formation at 10 uM incubated upto 2 hrs by LC/UV/MS analysis; format: ADME, cell-based, Hepatocyte; method in brief: as §2
[5] = Drug metabolism in human hepatocytes assessed as amide hydrolysis mediated HC-7 metabolite formation at 10 uM incubated upto 2 hrs by LC/UV/MS analysis; format: ADME, cell-based, Hepatocyte; method in brief: as §2
[6] = Drug metabolism in rat hepatocytes assessed as amide hydrolysis mediated HC-5 metabolite formation at 10 uM incubated upto 2 hrs by LC/UV/MS analysis; format: ADME, cell-based, Hepatocyte; method in brief: as §2
[7] = Inhibition of recombinant C-terminal His-tagged SARS coronavirus 1 3CL protease using Boc-Abu-Tle-Leu-Gln-AMC as substrate incubated for 5 mins by Cheng-Prusoff equation analysis; parameters: species or system Severe acute respiratory syndrome-related coronavirus
[8] = Drug metabolism in human hepatocytes assessed as amide hydrolysis mediated HC-5 metabolite formation at 10 uM incubated upto 2 hrs by LC/UV/MS analysis; format: ADME, cell-based, Hepatocyte; method in brief: as §2
[9] = Apparent total clearance in overnight-fasted Wistar rat at 0.5 mg/kg, po measured upto 7 hrs by quadrupole mass spectrometry coupled UFLC analysis; format: ADME, organism-based; details: in vivo, read-out: CLt/F (converted); method in brief: as §1
[10] = Cmax in overnight-fasted Wistar rat at 0.5 mg/kg, po measured upto 7 hrs by quadrupole mass spectrometry coupled UFLC analysis; format: ADME, organism-based; parameters: route oral, dose 0.5 mg/kg, time <=7; details: in vivo; method in brief: as §1
[11] = MRT (total) in overnight-fasted Wistar rat at 0.5 mg/kg, po measured upto 7 hrs by quadrupole mass spectrometry coupled UFLC analysis; format: ADME, organism-based; details: in vivo; method in brief: as §1
[12] = AUC (0 to infinity) in overnight-fasted Wistar rat at 0.5 mg/kg, po measured upto 7 hrs by quadrupole mass spectrometry coupled UFLC analysis; format: ADME, organism-based; parameters: route oral, dose 0.5 mg/kg, time <=7; details: in vivo
Method in brief: (§3)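 Male Wistar rats, conscious and unrestrained, were given the compound in saline at 4 mL/kg, either as an i.v. bolus via the left jugular vein or by oral gavage. Heparinized blood was drawn from a cannula at set times up to 7 h and the plasma analysed by LC-MS/MS. AUC0–7 and AUC0–∞ came from noncompartmental trapezoidal analysis; mean ± SD, n = 5.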

Cytochrome P450 2C9 = Cytochrome P450 2C9 (Homo sapiens, UniProt P11712); assay: Inhibition of CYP2C9 in human liver microsome at 10 uM; format: toxicity; details: microsomes
Sequence of Cytochrome P450 2C9 (P11712 whole entry): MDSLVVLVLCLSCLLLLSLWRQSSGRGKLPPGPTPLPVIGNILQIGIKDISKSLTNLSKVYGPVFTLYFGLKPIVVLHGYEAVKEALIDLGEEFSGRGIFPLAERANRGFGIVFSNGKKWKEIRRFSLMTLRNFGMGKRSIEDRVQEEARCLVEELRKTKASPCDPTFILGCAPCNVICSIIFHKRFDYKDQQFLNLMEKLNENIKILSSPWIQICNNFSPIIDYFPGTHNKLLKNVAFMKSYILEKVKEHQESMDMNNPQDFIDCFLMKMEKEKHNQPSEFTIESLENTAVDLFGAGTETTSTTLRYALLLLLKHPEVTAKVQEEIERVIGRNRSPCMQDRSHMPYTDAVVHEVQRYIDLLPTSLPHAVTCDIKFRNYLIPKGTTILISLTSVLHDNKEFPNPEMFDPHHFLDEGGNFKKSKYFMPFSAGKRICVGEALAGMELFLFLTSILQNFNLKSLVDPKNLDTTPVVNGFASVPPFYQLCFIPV
Method in brief: (§4)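 Human liver microsomes (0.1 mg protein/mL) were mixed with compound at 10 μM and probe substrates in phosphate buffer pH 7.4: tacrine (CYP1A2), paclitaxel (2C8), tolbutamide (2C9), dextromethorphan (2D6) and midazolam (3A4). Reactions were started with an NADPH-generating system, run 10 min at 37 °C and stopped with acetonitrile. Metabolites were measured by LC/MS/MS and activity expressed as % remaining versus the no-inhibitor control.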

[13] = Half life in overnight-fasted Wistar rat at 0.5 mg/kg, po measured upto 7 hrs by quadrupole mass spectrometry coupled UFLC analysis; format: ADME, organism-based; details: in vivo; method in brief: as §1
[14] = Half life in overnight-fasted Wistar rat at 0.1 mg/kg, iv measured upto 7 hrs by quadrupole mass spectrometry coupled UFLC analysis; format: ADME, organism-based; details: in vivo; method in brief: as §1
[15] = AUC (0 to infinity) in overnight-fasted Wistar rat at 0.1 mg/kg, iv measured upto 7 hrs by quadrupole mass spectrometry coupled UFLC analysis; format: ADME, organism-based; parameters: route intravenous, dose 0.1 mg/kg, time <=7; details: in vivo; method in brief: as §3
[16] = molecular target: Voltage-gated inwardly rectifying potassium channel KCNH2 (Homo sapiens, UniProt Q12809); assay: Inhibition of hERG expressed in CHO cells at > 100 uM by whole-cell patch-clamp voltage-clamp method; format: toxicity, cell-based
Sequence of Voltage-gated inwardly rectifying potassium channel KCNH2 (Q12809 whole entry): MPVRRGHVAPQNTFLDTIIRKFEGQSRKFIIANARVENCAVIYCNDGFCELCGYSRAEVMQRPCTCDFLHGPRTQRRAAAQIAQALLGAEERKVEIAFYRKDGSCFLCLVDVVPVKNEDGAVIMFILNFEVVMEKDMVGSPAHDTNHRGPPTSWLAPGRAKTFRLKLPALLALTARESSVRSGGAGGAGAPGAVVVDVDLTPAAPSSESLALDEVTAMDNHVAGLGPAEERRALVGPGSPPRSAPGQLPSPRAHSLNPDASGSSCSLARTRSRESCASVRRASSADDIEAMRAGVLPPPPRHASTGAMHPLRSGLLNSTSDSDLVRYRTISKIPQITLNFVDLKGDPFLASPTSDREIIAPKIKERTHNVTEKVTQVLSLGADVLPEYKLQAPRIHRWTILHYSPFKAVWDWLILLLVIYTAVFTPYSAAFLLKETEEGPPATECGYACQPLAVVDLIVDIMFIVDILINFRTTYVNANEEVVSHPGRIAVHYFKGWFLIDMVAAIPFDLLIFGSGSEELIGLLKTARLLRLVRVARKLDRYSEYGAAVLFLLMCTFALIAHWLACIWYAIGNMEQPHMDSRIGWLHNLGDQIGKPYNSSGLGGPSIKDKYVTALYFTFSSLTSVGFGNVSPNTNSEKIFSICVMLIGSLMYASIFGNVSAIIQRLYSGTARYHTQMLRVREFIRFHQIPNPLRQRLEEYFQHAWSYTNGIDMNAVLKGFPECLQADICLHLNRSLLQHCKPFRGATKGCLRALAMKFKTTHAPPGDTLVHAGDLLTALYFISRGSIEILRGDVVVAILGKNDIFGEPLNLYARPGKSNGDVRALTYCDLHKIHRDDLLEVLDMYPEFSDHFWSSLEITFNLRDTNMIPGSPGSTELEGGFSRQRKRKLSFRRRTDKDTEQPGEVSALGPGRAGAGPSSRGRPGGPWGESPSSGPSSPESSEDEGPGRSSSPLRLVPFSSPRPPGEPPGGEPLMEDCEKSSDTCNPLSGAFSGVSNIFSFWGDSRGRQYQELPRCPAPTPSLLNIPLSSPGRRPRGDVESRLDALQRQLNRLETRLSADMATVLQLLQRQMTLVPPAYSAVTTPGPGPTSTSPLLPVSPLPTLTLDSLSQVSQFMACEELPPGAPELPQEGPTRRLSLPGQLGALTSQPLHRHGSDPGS
Method in brief: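 hERG tail current was recorded by automated whole-cell patch clamp in CHO cells stably expressing hERG at room temperature. The pulse was +40 mV for 500 ms, then a ramp to −80 mV, repeated every 5 s. Compound was applied cumulatively at 5 min intervals. Verapamil served as positive control and DMSO as vehicle.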

Cytochrome P450 2C8 = molecular target: T1, Cytochrome P450 2C8 (Homo sapiens, UniProt P10632); assay: Inhibition of CYP2C8 in human liver microsome at 10 uM; format: toxicity; details: microsomes; method in brief: as §4
T1 sequence (P10632 whole entry): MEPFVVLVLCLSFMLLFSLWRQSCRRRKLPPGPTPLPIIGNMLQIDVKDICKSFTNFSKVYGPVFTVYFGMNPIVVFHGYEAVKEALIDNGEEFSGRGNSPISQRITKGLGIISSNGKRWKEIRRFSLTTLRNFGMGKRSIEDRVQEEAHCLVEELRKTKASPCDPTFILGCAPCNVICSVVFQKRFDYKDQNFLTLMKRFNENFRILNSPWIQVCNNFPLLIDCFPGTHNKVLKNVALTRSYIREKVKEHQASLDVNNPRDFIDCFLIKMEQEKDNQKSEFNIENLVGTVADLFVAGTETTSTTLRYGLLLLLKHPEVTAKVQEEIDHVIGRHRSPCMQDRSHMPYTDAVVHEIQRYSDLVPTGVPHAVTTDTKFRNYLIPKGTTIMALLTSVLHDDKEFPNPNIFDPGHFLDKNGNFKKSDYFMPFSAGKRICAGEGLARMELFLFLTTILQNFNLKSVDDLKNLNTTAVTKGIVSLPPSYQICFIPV

[17] = Protein binding in human plasma incubated for 6 hrs by quadrupole mass spectrometry coupled UFLC analysis; format: ADME, cell-free; details: read-out: PPB
Cytochrome P450 2D6 = Cytochrome P450 2D6 (Homo sapiens, UniProt P10635); assay: Inhibition of CYP2D6 in human liver microsome at 10 uM; format: toxicity; details: microsomes; method in brief: as §4
Sequence of Cytochrome P450 2D6 (P10635 whole entry): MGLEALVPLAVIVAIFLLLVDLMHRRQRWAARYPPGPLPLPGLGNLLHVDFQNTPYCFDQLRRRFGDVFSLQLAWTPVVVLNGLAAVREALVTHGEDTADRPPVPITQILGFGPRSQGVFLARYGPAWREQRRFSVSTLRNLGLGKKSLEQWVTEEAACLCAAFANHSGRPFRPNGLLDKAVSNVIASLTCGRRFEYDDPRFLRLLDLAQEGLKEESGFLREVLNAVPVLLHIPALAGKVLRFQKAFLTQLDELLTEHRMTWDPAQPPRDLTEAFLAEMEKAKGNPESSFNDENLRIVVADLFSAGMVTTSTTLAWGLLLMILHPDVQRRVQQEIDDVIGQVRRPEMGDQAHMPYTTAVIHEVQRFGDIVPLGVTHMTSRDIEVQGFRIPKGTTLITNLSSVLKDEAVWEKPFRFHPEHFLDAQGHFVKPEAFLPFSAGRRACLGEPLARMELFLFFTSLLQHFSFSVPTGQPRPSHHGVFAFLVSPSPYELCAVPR

With `COc1cccc2[nH]c(C(=O)N[C@@H](CC(C)C)C(=O)N[C@@H](C[C@@H]3CCNC3=O)C(=O)c3nc4ccccc4s3)cc12` the CC50 at 24 h [1] was > 100000 nM, the clearance [2] was 107 mL/min/kg and the Drug metabolism [3] was “Metabolite_Detected”. For the same compound, the Drug metabolism [4] was “Metabolite_Detected”, the Drug metabolism [5] was “Metabolite_Detected” and the Drug metabolism [6] was “Metabolite_Detected”. The Ki [7] was 6.3 nM, the Drug metabolism [8] was “Metabolite_Detected” and the CL/F [9] was 2650 mL/min/kg. The Cmax [10] was 1.08 ng/mL, the MRT [11] was 13.2 h and the AUC(0-inf) [12] was 3.49 ng·h/mL. The “inhibition (INH)” value (Cytochrome P450 2C9) was “Not Active”, the half-life [13] was 9.64 h and the half-life [14] was 2.97 h. The AUC(0-inf) [15] was 19.7 ng·h/mL, the “inhibition (INH)” value [16] was “Not Active” and the “inhibition (INH)” value (Cytochrome P450 2C8) was “Active”. For the same compound, the fraction unbound at 6 h [17] was 0.01 and the “inhibition (INH)” value (Cytochrome P450 2D6) was “Active”.
